A selection follows.
HKDC1 activator: HKDC1 (human) hexokinase activation | 340,000 compounds, 0.056% hits | Q2TB90 | AID 493187 | recombinant HKDC1, G6PDH/diaphorase resazurin fluorescence; stronger effect = lower value | activity change, negative = activation, % at 20 µM;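 active = activation of 40% or more at 20 µM, a change of -40% or lower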
Target sequence (Q2TB90 whole entry, looked up): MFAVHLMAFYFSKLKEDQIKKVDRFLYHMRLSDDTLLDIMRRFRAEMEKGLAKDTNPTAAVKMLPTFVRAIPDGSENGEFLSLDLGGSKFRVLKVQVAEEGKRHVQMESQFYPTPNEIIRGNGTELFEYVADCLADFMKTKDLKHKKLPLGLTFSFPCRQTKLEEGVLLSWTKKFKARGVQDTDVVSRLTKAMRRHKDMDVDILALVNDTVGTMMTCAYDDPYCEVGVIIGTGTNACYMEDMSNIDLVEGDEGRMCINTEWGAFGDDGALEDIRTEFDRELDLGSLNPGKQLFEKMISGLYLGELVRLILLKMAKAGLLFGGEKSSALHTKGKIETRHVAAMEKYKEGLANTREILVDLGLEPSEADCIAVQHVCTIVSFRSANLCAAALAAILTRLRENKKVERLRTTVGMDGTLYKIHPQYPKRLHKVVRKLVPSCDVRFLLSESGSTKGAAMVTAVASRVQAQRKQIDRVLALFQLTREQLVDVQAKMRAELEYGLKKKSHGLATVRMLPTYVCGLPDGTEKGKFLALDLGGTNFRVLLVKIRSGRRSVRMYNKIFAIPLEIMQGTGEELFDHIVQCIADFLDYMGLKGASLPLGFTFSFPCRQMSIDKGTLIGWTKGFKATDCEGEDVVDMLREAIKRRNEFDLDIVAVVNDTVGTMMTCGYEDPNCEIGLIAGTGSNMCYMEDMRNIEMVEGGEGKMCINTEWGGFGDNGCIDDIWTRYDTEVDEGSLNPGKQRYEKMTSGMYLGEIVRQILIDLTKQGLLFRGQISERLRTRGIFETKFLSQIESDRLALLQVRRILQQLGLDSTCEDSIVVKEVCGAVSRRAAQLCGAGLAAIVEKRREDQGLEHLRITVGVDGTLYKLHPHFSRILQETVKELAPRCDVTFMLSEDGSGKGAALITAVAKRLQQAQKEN
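Dosing: single compound dose of 20 µM, 1% DMSO final / Test system: in-house human HKDC1 enzyme, G6PDH and diaphorase coupling enzymes / Quantity: 5 µg/mL HKDC1 final / Incubation: enzyme reaction 90 min, room temperature, in dark / Buffer or medium: pH 8.0 Tris with MgCl2 / Detection: coupled resazurin-to-resorufin fluorescence, Ex 525/Em 613 nm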
Starred values were filed as active, the others as inactive.

SMILES	HKDC1 activator
N#C/C(C(N)=O)=c1/ccc2c(c1)N1C3=C(CCCC3)CC3CCCCC31N=2 (stereo not given)	52
COc1ccc(-c2cc(C(=O)NNC(=S)NC(=O)c3c(-c4ccccc4)noc3C)[nH]n2)cc1	-46*
CCN1/C(=C/C=C/c2oc3ccc4ccccc4c3[n+]2CC)Oc2ccc3ccccc3c21	51
COc1ccc(OC)c2[nH]c(=O)c(CCNC(=O)c3cc4ccccc4o3)cc12	38
O=C(OCC(=O)N1CCN(C(=O)c2ccco2)CC1)c1cc(-c2ccccc2)nc2ccccc12	37
O=C(O)CCCN1C(=O)/C(=C\C(Cl)=C\c2ccccc2)SC1=S	44
Cc1ccccc1NC1=C/C(=N\S(=O)(=O)c2cccs2)c2ccccc2C1=O	63
CC(=O)N1CCN(C2c3cccc4cccc(c34)C2NS(=O)(=O)c2ccccc2)CC1 (stereo not given)	-49*
Cc1cc(C)n2cc(CSc3nnc(-c4ccccc4)c(-c4ccccc4)n3)nc2n1	38
O=C1C(F)=CC(COC(c2ccccc2)(c2ccccc2)c2ccccc2)OC1n1cc(F)c(=O)[nH]c1=O (stereo not given)	40
N=C1/C(=C/c2coc3ccccc3c2=O)C(=O)N=C2SC(c3ccco3)=NN12	38
CCN1CCN(c2cc3c(nn2)Oc2ccccc2N3C)CC1	-44*
COc1ccc2c(c1)c(=O)oc1c(C)c(OCc3cc(C(=O)O)oc3C)ccc12	79
O=C(O)C(Cc1ccccc1)N1C(=O)/C(=C/C=C/c2ccco2)SC1=S (stereo not given)	37
O=C(C1=C(O)C(=O)N(c2nc3ccc(Cl)cc3s2)C1c1ccco1)c1ccco1 (stereo not given)	36
CC(OC(=O)c1cc(O)c2ccccc2c1O)C(=O)Nc1ccc(C(N)=O)cc1 (stereo not given)	39
O=C1C(Cl)=C(NCc2cccnc2)C(=O)c2ccccc21	-45*
C=CCn1nc([N+](=O)[O-])nc1Sc1cccc2cccnc12	-47*
COc1cc(/C=C2\SC(=O)N(c3ccc(Cl)cc3)C2=O)cc([N+](=O)[O-])c1O	44
O=C(CSc1nnc(CCCN2C(=O)c3cccc4cccc(c34)C2=O)n1-c1ccccc1)N1CCN(CCO)CC1	42
Cc1cc(C)n2nc(SCc3nnc(SCc4ccccc4Cl)s3)nc2n1	41
CCOC(=O)c1cc2c(=Cc3ccc(N(C)C)cc3)c3ccccc3n2[n+]1C	37
CCC[n+]1c2ccccc2cc2ccccc21	37
CN(C)c1ccc(Cc2cc3c(O)ccc(O)c3cc(Cc3ccc(N(C)C)cc3)c2=O)cc1	60
CCN(CC)C(=O)c1ccc(C(=O)c2c(C)cc(C)cc2C)cc1	39
SMILES	HKDC1 activator
Cc1cc(O)c(C=O)c2c1C(=O)Oc1c(CO)c(O)c3c(c1O2)C(O)OC3=O (stereo not given)	37
CCCc1nc2oc3c(NCCOCCO)ncnc3c2c2c1COC(C)(C)C2	39
O=C1c2ccc3c4c(ccc(c24)C(=O)N1c1ccc(O)cc1)C(=O)N(c1ccc(O)cc1)C3=O	56
CC(=O)c1cc(O)c2ccccc2c1O	44
O=S(=O)(Nc1cc(Sc2ncn[nH]2)c(O)c2ccccc12)c1ccccc1	55
O=C(c1c[nH]c(C(=O)C(Cl)(Cl)Cl)c1)c1c(F)cccc1F	38
CCOc1ccc2nc3cc(NCc4ccc(OC)cc4)ccc3c(N)c2c1	36
O=C(O)c1cccc(-c2ccc(/C=c3/sc4nc5ccccc5n4c3=O)o2)c1	48
CCC(C)(C)NC(=O)C1CCC(CNS(=O)(=O)c2cccc3nsnc23)CC1 (stereo not given)	51
CCOC(=O)c1sc(NC(=O)CSc2nnc(Cc3ccccc3)o2)c(C#N)c1C	-40*
O=C1C=CC(=O)c2c(O)c(N3CCN(CCOCCO)CC3)c(Br)c(O)c21	46
CC(=NNC(=S)N1CCCCC1)c1cccc(C)n1	-40*
c1ccc(Nc2cc(Nc3ccccc3)[nH]n2)cc1	-47*
CCN(CC)c1ccc(/C=N/NC(=O)c2cccc(S(=O)(=O)Nc3ccccc3OC)c2)c(O)c1	-43*
Cc1nc2c(O)c3c(c(O)c2nc1C)C1C=CC3CC1	82
O=S(=O)(c1ccc(NC(=S)NN=C(Cc2ccccc2)Cc2ccccc2)cc1)N1CCOCC1	-47*
O=C1C(=C(I)I)c2ccccc2-c2ccccc21	61
COc1ccccc1N(CC(=O)N/N=C/c1c(O)ccc2ccccc12)S(C)(=O)=O	-40*
Cc1ccc(C(=O)c2c(C)oc3c2C(=O)C(=O)c2ccccc2-3)cc1	48
Cn1c2ccccc2c2ccc3c(c21)C(=O)C=CC3=O	37
COc1cccc(CC(Cc2nc3ccccc3[nH]2)c2nc3ccccc3[nH]2)c1 (stereo not given)	50
Cc1cc2nc3ccc(=[N+](C)C)cc-3sc2cc1N	47
Cc1cc(C)c(S(=O)(=O)/N=C2/C=C(SCC(=O)O)C(=O)c3ccccc32)cc1C	51
CCOC(=O)c1c(C)[nH]c(C2=NNC(=Nc3ccc(OCC)cc3)SC2)c1C	-137*
CC(C)C(C(=O)O)N1C(=O)/C(=C/C=C/c2ccco2)SC1=S (stereo not given)	51
SMILES	HKDC1 activator
COc1ccc(N2CCN(C(=O)CSc3nnc4c(C)cc5c(C)cc(C)cc5n34)CC2)cc1	43
COC(=O)c1ccccc1NC1=C/C(=N\S(=O)(=O)c2ccc(C(=O)O)cc2)c2ccccc2C1=O	82
O=C1C=C(c2c(O)ccc3ccccc23)c2ccccc2C1=O	93
CC(=O)Oc1cccc2c1C(=O)C1CC=CC(OC(C)=O)C1C2=O (stereo not given)	-45*
CCOC(=O)c1c(C)[nH]c(C2=NNC(=Nc3ccccc3OC)SC2)c1C	-165*
COc1ccc(-n2cccc2/C=C2\C(=N)N3N=C(c4ccco4)SC3=NC2=O)cc1	35
O=C(CSc1n[nH]c(-c2cccnc2)n1)Nc1ccc([N+](=O)[O-])cc1Br	46
O=C(N/N=C/c1ccccc1OC(=O)c1ccc2c(c1)OCO2)c1ccccc1	-48*
O=S(=O)(Nc1ccc(O)c2ccccc12)c1ccc(F)cc1	43
CC(=O)C1=C(c2cccc([N+](=O)[O-])c2)N(C(C)=O)n2c(C)nnc2S1	-308*
COCc1cc(SC2CCCCC2)nc(C)n1	46
O=C1C=CC(=O)c2c(O)c(CO)c(CO)c(O)c21	49
CC[n+]1c(/C=C2\Sc3ccccc3N2C)ccc2cccc(C)c21	-40*
O=C1C(C2=C(O)c3ccccc3C2=O)=Nc2ccccc21	-242*
COC1=C(OC)C(=O)C(Sc2ccc3ccccc3c2)=CC1=O	71
CN(C)S(=O)(=O)c1cccc(N=C2NN=C(c3ccccc3)CS2)c1	-281*
CCCC[n+]1c2ccccc2cc2ccccc21	42
CCOC(=O)C(C(=O)OCC)c1cc(Br)c2noc3c2c1C(=O)c1ccccc1-3	54
Fc1ccc(N2C(=S)SC(=Nc3ccccc3)C2=Nc2ccccc2)cc1	-50*
O=c1cc(O)c2sc(Nc3ccc(Cl)c(F)c3)nc2[nH]1	39
Cc1nc(COC(=O)c2cc(O)c3ccccc3c2O)cs1	60
O=C(N/N=C1/C(=O)c2cccc3cccc1c23)c1ccc(Cl)cc1	43
Cc1cccc2c(N=NC(=O)c3ccc(NS(=O)(=O)c4cccs4)cc3)c(O)[nH]c12	36
N=C1N(/N=C/c2ccccc2)C(=Nc2ccccc2)C(=S)N1c1ccccc1	-49*
Oc1c(Br)cc(Br)cc1/C=N/c1nc2c(s1)CCCC2	37
Cc1nn(-c2ccccc2)c(Cl)c1CN(C(=O)CCl)c1ccc(Cl)cc1	38
CN1CCN(C2=C(Cl)C(=O)c3ccccc3C2=O)CC1	44
C[n+]1c(-c2ccccc2)cc2c(=Cc3ccc([N+](=O)[O-])cc3)c3ccccc3n21	36
